# Measurements: ChEMBL document CHEMBL3526090, “Pharmacokinetic mechanism involved in the prolonged high retention of laninamivir in mouse respiratory tissues after intranasal administration of its prodrug laninamivir octanoate” (Drug Metab Dispos, 2013)
# What was measured:
# [1] = Tmax in BALB/cAnNCrlCrlj mouse plasma at 0.5 umol/kg administered intranasally; assay type: ADME, cell-free; conditions: inhaled or intranasal
# How it was run: (§1)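 Female BALB/c mice (7 weeks old) received a single intranasal dose of 0.5 μmol/kg at 2.5 ml/kg, with N=3–4 per time point up to 24 h. Plasma, BAL fluid (3 × 1 ml PBS pH 7.4) and lung homogenate were taken, and AEBSF was added to a final 5 mM. LO and laninamivir were measured by LC-MS/MS. ELF levels were corrected using the urea ratio between plasma and BAL. Non-compartmental analysis on mean concentrations gave Cmax/Tmax by observation, t1/2 from ≥3 terminal log points, and AUClast by the trapezoidal method.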
# Lung [2] = experiment: AUClast in BALB/cAnNCrlCrlj mouse lung at 0.5 umol/kg administered intranasally; assay type: ADME; conditions: in vivo, inhaled_or_intranasal; how it was run: as §1
# [3] = AUClast in BALB/cAnNCrlCrlj mouse plasma at 0.5 umol/kg administered intranasally; assay type: ADME, cell-free; set-up: dose 0.5 umol/kg, time 0 - last, route nasal; conditions: inhaled or intranasal; how it was run: as §1
# Lung [4] = experiment: Elimination half life in BALB/cAnNCrlCrlj mouse lung at 0.5 umol/kg administered intranasally; assay type: ADME, tissue-based; conditions: in vivo, inhaled_or_intranasal; how it was run: as §1
# [5] = Elimination half life in BALB/cAnNCrlCrlj mouse plasma at 0.5 umol/kg administered intranasally; assay type: ADME, cell-free; conditions: inhaled or intranasal, read-out: beta t1/2 (converted); how it was run: as §1
# [6] = Drug uptake in BALB/cAnNCrlCrlj mouse epithelial lining fluid at 0.5 umol/kg administered intranasally measured at 4 hrs by LC-MS/MS analysis; assay type: ADME, tissue-based; conditions: inhaled or intranasal, read-out: Drug uptake
# How it was run: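 Female BALB/c mice were dosed intranasally at 0.5 μmol/kg (2.5 ml/kg), N=3–4 per time point. At each sampling time, blood was taken by cardiac puncture, BAL was done with 3 × 1 ml PBS, and lungs were homogenized in 50% acetonitrile. LO and laninamivir were quantified by LC-MS/MS, calibrated over 1–100 ng/ml and 0.5–100 ng/ml respectively. ELF concentration was calculated as CBAL × (urea in plasma / urea in BAL).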
# [7] = AUClast in BALB/cAnNCrlCrlj mouse epithelial lining fluid at 0.5 umol/kg administered intranasally; assay type: ADME, tissue-based; set-up: dose 0.5 umol/kg, route nasal, time 0 - last; conditions: inhaled or intranasal; how it was run: as §1
# [8] = Cmax in BALB/cAnNCrlCrlj mouse plasma at 0.5 umol/kg administered intranasally; assay type: ADME, cell-free; set-up: dose 0.5 umol/kg, route nasal; conditions: inhaled or intranasal; how it was run: as §1
# [9] = Tmax in BALB/cAnNCrlCrlj mouse epithelial lining fluid at 0.5 umol/kg administered intranasally; assay type: ADME, tissue-based; conditions: inhaled or intranasal; how it was run: as §1
# [10] = Aqueous solubility of the compound; assay type: physicochemical; conditions: buffer
# [11] = Cmax in BALB/cAnNCrlCrlj mouse epithelial lining fluid at 0.5 umol/kg administered intranasally; assay type: ADME, tissue-based; set-up: dose 0.5 umol/kg, route nasal; conditions: inhaled or intranasal; how it was run: as §1
# [12] = Elimination half life in BALB/cAnNCrlCrlj mouse epithelial lining fluid at 0.5 umol/kg administered intranasally; assay type: ADME, tissue-based; conditions: in vivo, inhaled_or_intranasal; how it was run: as §1
# [13] = Prodrug activation in primary cultured BALB/c mouse airway epithelial cells assessed as formation of laninamivir measured at 60 mins by LC-MS/MS analysis; assay type: cell-based; conditions: epithelial cell, 1 h
# How it was run: (§2)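 Primary airway epithelial cells from BALB/c mice were obtained by collagenase digestion and negative immunomagnetic selection, then grown to confluence on collagen I. Cells were pre-incubated 30 min in serum-free F-12K. For the time course they were exposed to 50 μM LO for up to 120 min; for concentration dependence, to 10–1000 μM LO for 60 min, at 37°C. After ice-cold PBS washes and Triton lysis, intracellular LO and laninamivir were measured by LC-MS/MS and normalized to Lowry protein, in triplicate.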
# [14] = Lipophilicity, log D of the compound at pH 7.4; assay type: physicochemical; conditions: buffer
# [15] = Prodrug activation in primary cultured BALB/c mouse airway epithelial cells assessed as formation of laninamivir measured at 50 uM measured at 24 hrs by LC-MS/MS analysis; assay type: cell-based; conditions: epithelial cell
# How it was run: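 Confluent primary BALB/c airway epithelial cells were loaded with 50 μM LO for 60 min and then washed. They were then incubated in drug-free medium at 37°C for up to 24 h, with the medium fully replaced at each sampling point. Cells were washed with ice-cold PBS and lysed. LO and laninamivir in medium and cells were measured by LC-MS/MS and normalized to Lowry protein, in triplicate. Release and hydrolysis rate constants were obtained by first-order compartmental modelling.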
# [16] = Drug uptake in primary cultured BALB/c mouse airway epithelial cells at 50 uM measured up to 90 mins by LC-MS/MS analysis; assay type: ADME, cell-based; conditions: epithelial cell; how it was run: as §2
# [17] = Tmax in BALB/cAnNCrlCrlj mouse lung at 0.5 umol/kg administered intranasally; assay type: ADME; conditions: inhaled or intranasal; how it was run: as §1
# [18] = Prodrug activation in primary cultured BALB/c mouse airway epithelial cells assessed as formation of laninamivir at 50 uM measured up to 60 to 90 mins by LC-MS/MS analysis; assay type: cell-based; conditions: epithelial cell; how it was run: as §2
# Lung [19] = experiment: Cmax in BALB/cAnNCrlCrlj mouse lung at 0.5 umol/kg administered intranasally; assay type: ADME; set-up: dose 0.5 umol/kg, route nasal; conditions: in vivo, inhaled_or_intranasal; how it was run: as §1
smiles,measurement,setting,value
CCCCCCCC(=O)OC[C@@H](O)[C@@H](OC)[C@@H]1OC(C(=O)O)=C[C@H](NC(=N)N)[C@H]1NC(C)=O [LANINAMIVIR OCTANOATE],Tmax,[1],30 min
same,AUClast,Lung [2],4480 pmol·h/g
same,AUC(0-t),[3],0.323 µM·h
same,beta t1/2,Lung [4],78 min
same,half-life,[5],36 min
same,concentration at 4 h,[6],348 nM
same,AUC(0-t),[7],23.6 µM·h
same,Cmax,[8],242 nM
same,Tmax,[9],1.98 min
same,solubility,[10],1270 µM
same,Cmax,[11],20400 nM
same,beta t1/2,[12],66 min
same,Drug metabolism,[13],Dose-dependent effect
same,logD,[14],-0.01
same,Drug metabolism,[15],metabolite_detected
same,Drug uptake,[16],Active
same,Tmax,[17],30 min
same,Drug metabolism,[18],metabolite_detected
same,Cmax,Lung [19],1760 pmol/g
